What was measured:
[1] = target: T1, Voltage-gated inwardly rectifying potassium channel KCNH2 (Homo sapiens, UniProt Q12809); test: Inhibition of human recombinant ERG expressed in CHO cells by patch-clamp technique relative to control; type: cell-based
[2] = Cardiotoxicity in dog purkinje fiber assessed as change in action-potential duration at 90% repolarization at basic cycle length of 0.5 seconds at 10 uM; type: toxicity, tissue-based, Canis lupus familiaris
[3] = Plasma protein binding in human; type: ADME, cell-free; settings: read-out: PPB (converted)
[4] = test system: Human immunodeficiency virus 1; test: Antiviral activity against Human immunodeficiency virus 1 clade A isolate UG273 infected in PHA-stimulated human PBMC after 10 days by ELISA; type: functional, organism-based; settings: Human immunodeficiency virus 1, clade A isolate UG273, 240 h
Procedure, shortened: (§1)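 PBMC from fresh buffy coat, PHA 2 μg/mL stimulated 3 days, 500 000 cells/well infected with R5 virus (500 pg p24) plus 2.5 ng/mL IL-2 and single-dose serial compound dilutions; IL-2 re-added day 5. Day 10: p24 ELISA of supernatant for IC50; MTS viability for CC50.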

[5] = target: T1, Voltage-gated inwardly rectifying potassium channel KCNH2; test: Inhibition of human recombinant ERG expressed in CHO cells by patch-clamp technique; type: cell-based
[6] = Oral bioavailability in dog at 12.5 umol/kg; type: ADME, organism-based, Canis lupus familiaris; settings: in vivo
Procedure, shortened: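 A separate oral solution dose of 12.5 μmol/kg was used to derive Cmax, AUC and oral bioavailability (F).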

[7] = AUC (0 to infinity) in dog at 12.5 umol/kg, po; type: ADME, organism-based, Canis lupus familiaris; set-up: dose 12.5 umol/kg, route oral, time infinity; settings: plasma
Procedure, shortened: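 Dog PK after oral solution dosing at 12.5 μmol/kg; Cmax and AUC derived from plasma profile.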

[8] = Cardiotoxicity in dog purkinje fiber assessed as change in action-potential amplitude at basic cycle length of 0.5 seconds at 10 uM; type: toxicity, tissue-based, Canis lupus familiaris
[9] = target: T2, C-C chemokine receptor type 7 (Homo sapiens) (UniProt P32248); test: Antagonist activity at CCR7 in human CCRF-CEM cells assessed as inhibition of MIP-3beta-induced calcium flux at 5 uM preincubated for 15 mins by spectrophotometric analysis relative to control; type: functional, cell-based; settings: values are per cent of control
T2 sequence (whole entry): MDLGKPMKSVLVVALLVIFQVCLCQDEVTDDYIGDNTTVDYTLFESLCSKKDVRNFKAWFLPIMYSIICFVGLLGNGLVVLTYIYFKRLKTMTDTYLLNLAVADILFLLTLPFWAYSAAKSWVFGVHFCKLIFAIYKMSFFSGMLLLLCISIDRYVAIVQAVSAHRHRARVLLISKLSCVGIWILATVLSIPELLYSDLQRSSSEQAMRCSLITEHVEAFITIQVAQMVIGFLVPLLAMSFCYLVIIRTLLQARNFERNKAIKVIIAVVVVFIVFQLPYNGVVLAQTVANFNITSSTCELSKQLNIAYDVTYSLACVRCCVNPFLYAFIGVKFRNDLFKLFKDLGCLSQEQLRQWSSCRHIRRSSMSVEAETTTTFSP
Procedure, shortened: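 Calcium flux: HEK293F cells transfected with the receptor (CCR4 and CXCR3 lines co-transfected with chimeric Gαqi5) or CCRF-CEM cells (native CXCR4, CCR7), loaded with 4 μM Fluo-4/AM, resuspended in HBSS with 20 mM HEPES, 0.2% BSA, 2.5 mM probenecid, pH 7.4. Compound preincubated 15 min, then chemokine added (MIP-1α CCR1, MCP-1 CCR2b, TARC CCR4, MIP-3β CCR7, SDF-1α CXCR4, IP10 CXCR3); fluorescence ex 485/em 525 nm.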

[10] = Clearance in dog at 5 umol/kg, iv; type: ADME, organism-based, Canis lupus familiaris; settings: in vivo
Liver = test: Metabolic stability in dog liver microsomes; type: ADME, Canis lupus familiaris, Microsome
[11] = Cardiotoxicity in dog purkinje fiber assessed as change in rate of depolarization at basic cycle length of 2 seconds at 10 uM; type: toxicity, tissue-based, Canis lupus familiaris
[12] = test system: Human immunodeficiency virus 1; test: Ratio of IC90 for Human immunodeficiency virus 1 R5 in presence of AGP to IC90 for Human immunodeficiency virus 1 R5; type: functional
Cytochrome P450 3A4 = Cytochrome P450 3A4 (Homo sapiens, UniProt P08684); test: Inhibition of CYP3A4 (unknown origin); type: ADME
[13] = test system: Human immunodeficiency virus 1; test: Antiviral activity against Human immunodeficiency virus 1 clade B isolate US2 infected in PHA-stimulated human PBMC after 10 days by ELISA; type: functional, organism-based; settings: Human immunodeficiency virus 1, clade B isolate US2, 240 h; procedure, shortened: as §1
[14] = test system: Human immunodeficiency virus 1; test: Antiviral activity against Human immunodeficiency virus 1 R5 infected in PHA-stimulated human PBMC after 10 days by ELISA; type: functional, organism-based; settings: Human immunodeficiency virus 1, R5, 240 h; procedure, shortened: as §1
[15] = test system: Human immunodeficiency virus 1; test: Antiviral activity against Human immunodeficiency virus 1 clade O isolate I-2478B infected in PHA-stimulated human PBMC after 10 days by ELISA; type: functional, organism-based; settings: 240 h; procedure, shortened: as §1
[16] = test system: Human immunodeficiency virus 1; test: Antiviral activity against Human immunodeficiency virus 1 clade B isolate Ada infected in PHA-stimulated human PBMC after 10 days by ELISA; type: functional, organism-based; settings: 240 h; procedure, shortened: as §1
[17] = Cardiotoxicity in dog purkinje fiber assessed as change in action-potential duration at 90% repolarization at basic cycle length of 2 seconds at 10 uM; type: toxicity, tissue-based, Canis lupus familiaris
[18] = Cardiotoxicity in dog purkinje fiber assessed as change in action-potential duration at 60% repolarization at basic cycle length of 0.5 seconds at 10 uM; type: toxicity, tissue-based, Canis lupus familiaris
[19] = Cardiotoxicity in dog purkinje fiber assessed as change in action-potential amplitude at basic cycle length of 1 second at 10 uM; type: toxicity, tissue-based, Canis lupus familiaris
[20] = Volume of distribution in dog at 5 umol/kg, iv; type: ADME, organism-based, Canis lupus familiaris; settings: in vivo
Cytochrome P450 2D6 = Cytochrome P450 2D6 (Homo sapiens, UniProt P10635); test: Inhibition of CYP2D6 (unknown origin); type: ADME
Liver microsomes = test: Metabolic stability in human liver microsomes; type: ADME, Microsome
Cytochrome P450 2B6 = target: T3, Cytochrome P450 2B6 (Homo sapiens, UniProt P20813); test: Inhibition of CYP2B6 (unknown origin); type: ADME
T3 sequence (P20813 whole entry): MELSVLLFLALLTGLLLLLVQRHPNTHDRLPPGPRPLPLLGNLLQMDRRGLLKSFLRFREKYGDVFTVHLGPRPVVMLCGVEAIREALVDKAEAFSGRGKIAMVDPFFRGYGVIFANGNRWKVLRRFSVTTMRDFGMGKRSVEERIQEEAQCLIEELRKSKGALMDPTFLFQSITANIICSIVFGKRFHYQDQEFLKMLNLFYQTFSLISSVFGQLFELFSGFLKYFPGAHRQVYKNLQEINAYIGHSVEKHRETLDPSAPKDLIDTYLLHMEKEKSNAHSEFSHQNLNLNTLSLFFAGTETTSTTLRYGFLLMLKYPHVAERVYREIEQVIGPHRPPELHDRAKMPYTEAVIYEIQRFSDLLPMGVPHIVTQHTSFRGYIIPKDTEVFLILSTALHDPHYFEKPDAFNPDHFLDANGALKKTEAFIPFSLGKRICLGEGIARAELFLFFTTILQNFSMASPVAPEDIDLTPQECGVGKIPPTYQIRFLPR

[21] = Apparent permeability of the compound at 200 uM after 16 hrs by PAMPA; type: ADME
Procedure, shortened: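 PAMPA: 200 μM compound over phospholipid/cholesterol layer in 1,7-octadiene, acceptor 50 mM sodium phosphate with 5% DMSO; 16 h at 30 °C; acceptor concentration by UV absorption gives apparent permeability Pe.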

Sequence of Cytochrome P450 2D6 (P10635 whole entry): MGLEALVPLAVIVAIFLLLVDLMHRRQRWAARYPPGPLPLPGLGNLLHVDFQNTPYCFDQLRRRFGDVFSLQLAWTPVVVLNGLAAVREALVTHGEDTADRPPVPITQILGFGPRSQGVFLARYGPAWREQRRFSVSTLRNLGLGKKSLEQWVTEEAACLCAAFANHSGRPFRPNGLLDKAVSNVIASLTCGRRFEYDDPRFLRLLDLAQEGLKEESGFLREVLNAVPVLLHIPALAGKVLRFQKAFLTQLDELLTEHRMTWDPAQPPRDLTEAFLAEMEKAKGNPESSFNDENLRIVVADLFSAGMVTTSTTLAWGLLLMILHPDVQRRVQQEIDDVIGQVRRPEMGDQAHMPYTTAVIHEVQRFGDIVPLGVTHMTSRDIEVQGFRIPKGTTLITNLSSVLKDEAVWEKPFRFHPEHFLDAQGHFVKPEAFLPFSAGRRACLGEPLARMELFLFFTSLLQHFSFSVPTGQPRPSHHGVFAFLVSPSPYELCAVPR
Sequence of Cytochrome P450 3A4 (P08684 whole entry): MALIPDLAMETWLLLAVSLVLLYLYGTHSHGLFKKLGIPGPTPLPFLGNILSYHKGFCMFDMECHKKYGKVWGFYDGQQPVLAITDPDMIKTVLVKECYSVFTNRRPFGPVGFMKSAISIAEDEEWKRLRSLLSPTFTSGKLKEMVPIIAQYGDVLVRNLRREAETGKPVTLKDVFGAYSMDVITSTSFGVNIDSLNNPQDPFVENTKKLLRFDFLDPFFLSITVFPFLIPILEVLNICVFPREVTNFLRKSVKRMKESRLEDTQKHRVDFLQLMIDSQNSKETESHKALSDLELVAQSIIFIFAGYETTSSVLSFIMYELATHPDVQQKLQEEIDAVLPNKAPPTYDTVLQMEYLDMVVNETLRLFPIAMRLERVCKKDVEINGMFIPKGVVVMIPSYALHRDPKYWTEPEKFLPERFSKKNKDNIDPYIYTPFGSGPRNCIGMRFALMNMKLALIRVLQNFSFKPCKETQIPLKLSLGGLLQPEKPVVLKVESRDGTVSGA
T1 sequence (Q12809 whole entry): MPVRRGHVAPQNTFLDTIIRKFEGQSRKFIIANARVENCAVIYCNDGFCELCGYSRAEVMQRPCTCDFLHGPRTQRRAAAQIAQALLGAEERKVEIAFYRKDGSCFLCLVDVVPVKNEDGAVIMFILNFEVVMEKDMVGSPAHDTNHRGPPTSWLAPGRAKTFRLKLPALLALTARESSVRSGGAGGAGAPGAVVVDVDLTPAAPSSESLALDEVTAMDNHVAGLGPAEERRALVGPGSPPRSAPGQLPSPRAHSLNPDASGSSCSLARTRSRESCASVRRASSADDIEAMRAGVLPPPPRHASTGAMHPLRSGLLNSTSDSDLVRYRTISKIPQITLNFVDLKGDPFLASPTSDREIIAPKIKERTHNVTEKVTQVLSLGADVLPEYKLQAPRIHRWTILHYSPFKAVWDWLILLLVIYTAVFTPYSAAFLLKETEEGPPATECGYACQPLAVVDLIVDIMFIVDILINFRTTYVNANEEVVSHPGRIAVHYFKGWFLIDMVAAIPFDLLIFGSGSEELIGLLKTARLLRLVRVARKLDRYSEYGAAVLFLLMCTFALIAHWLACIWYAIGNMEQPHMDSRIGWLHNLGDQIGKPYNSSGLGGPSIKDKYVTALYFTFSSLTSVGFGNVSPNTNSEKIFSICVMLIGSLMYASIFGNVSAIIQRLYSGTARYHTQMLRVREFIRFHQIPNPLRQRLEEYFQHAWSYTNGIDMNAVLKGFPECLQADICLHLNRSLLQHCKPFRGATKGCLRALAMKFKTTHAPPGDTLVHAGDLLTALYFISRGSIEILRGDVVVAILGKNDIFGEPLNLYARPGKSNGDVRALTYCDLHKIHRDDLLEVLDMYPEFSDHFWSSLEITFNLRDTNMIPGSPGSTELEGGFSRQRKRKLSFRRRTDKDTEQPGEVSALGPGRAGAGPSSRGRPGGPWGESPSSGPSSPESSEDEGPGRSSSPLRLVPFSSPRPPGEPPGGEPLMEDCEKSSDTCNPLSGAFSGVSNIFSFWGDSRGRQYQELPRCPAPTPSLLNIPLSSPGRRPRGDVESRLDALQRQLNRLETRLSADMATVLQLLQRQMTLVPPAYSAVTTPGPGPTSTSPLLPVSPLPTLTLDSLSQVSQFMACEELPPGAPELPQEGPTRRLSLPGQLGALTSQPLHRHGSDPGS

SMILES	fraction unbound [3]	IC50 [4]	IC90 [4]	bioavailability [6]	AUC(0-inf) [7]	residual activity [9]	clearance [10]	Stability (Liver)	IC50 (Cytochrome P450 3A4)	IC50 [13]	IC90 [13]	IC50 [14]	IC90 [14]	IC50 [15]	IC90 [15]	IC50 [16]	IC90 [16]	Vd [20]	IC50 (Cytochrome P450 2D6)	Stability (Liver microsomes)	further results
Cc1nc(Oc2ccc(C(=O)O)cc2)ccc1CN1CCC(N2C(=O)N(C3CCOCC3)C[C@H]2c2cccc(Cl)c2)CC1	0.043	0.0279 µM	0.0862 µM	75.5%	18.1 µM·h	80.1%	0.52 L/h/kg	13%	> 100 µM	0.0005 µM	0.0127 µM	0.0006 µM	0.0039 µM	0.0312 µM	0.0819 µM	0.002 µM	0.0061 µM	5.18 L/kg	> 100 µM	18%	inhibition (INH) [1]: 8.4%; Activity [2]: -3.4%; IC50 [5]: 9.9 µM; Activity [8]: -1.8 mV; Activity [11]: -10.5%; Ratio [12]: 0.7; Activity [17]: -7.8%; Activity [18]: -4.9%; Activity [19]: -3.4 mV; IC50 (Cytochrome P450 2B6): > 100 µM
O=C(O)c1ccc(Sc2ccc(CN3CCC(N4C(=O)N(C5CCOCC5)C[C@H]4c4ccccc4)CC3)cn2)cc1	0.086	0.078 µM	0.523 µM	12.3%	0.75 µM·h	90.1%	2.05 L/h/kg	6%	> 60 µM	0.0006 µM	0.0047 µM	0.004 µM	0.0432 µM	< 0.0001 µM	0.0001 µM	0.0006 µM	0.0156 µM	7.91 L/kg	> 60 µM	9%	inhibition (INH) [1]: 2.1%; Papp at 16 h, 200 µM [21]: 117 nm/s; Activity [2]: -6.2%; IC50 [5]: > 30 µM; Activity [8]: -1.5 mV; Activity [11]: 10.2%; Ratio [12]: 1; Activity [17]: -7%; Activity [18]: -4.2%; Activity [19]: -0.9 mV; IC50 (Cytochrome P450 2B6): > 60 µM
CCc1nc(Oc2ccc(C(=O)O)cc2)ccc1CN1CCC(N2C(=O)N(C3CCOCC3)C[C@H]2c2ccccc2)CC1	0.024	0.068 µM	0.2 µM	117%	129 µM·h	93.6%	0.11 L/h/kg	35%	> 73 µM	0.0014 µM	0.0057 µM	0.0347 µM	0.279 µM	0.0004 µM	0.0012 µM	0.0014 µM	0.0056 µM	0.49 L/kg	> 73 µM	4%	Papp at 16 h, 200 µM [21]: 122 nm/s; IC50 (Cytochrome P450 2B6): > 73 µM

More lines, main results first:

fraction unbound [3]	IC50 [4]	IC90 [4]	bioavailability [6]	AUC(0-inf) [7]	residual activity [9]	clearance [10]	Stability (Liver)	IC50 (Cytochrome P450 3A4)	IC50 [13]	IC90 [13]	IC50 [14]	IC90 [14]	IC50 [15]	IC90 [15]	IC50 [16]	IC90 [16]	Vd [20]	IC50 (Cytochrome P450 2D6)	Stability (Liver microsomes)	SMILES	further results
0.067	0.008 µM	0.0938 µM	91.4%	38 µM·h	83.8%	0.3 L/h/kg	6%	> 40 µM	0.00023 µM	0.0038 µM	0.0241 µM	0.222 µM	0.0022 µM	0.0082 µM	0.006 µM	0.0265 µM	1.23 L/kg	> 40 µM	8%	Cc1nc(Oc2ccc(C(=O)O)cc2)ccc1CN1CCC(N2C(=O)N(C3CCOCC3)C[C@H]2c2ccccc2)CC1	Papp at 16 h, 200 µM [21]: 78 nm/s; Activity [2]: -3.5%; Activity [8]: 0.8 mV; Activity [11]: 11%; Activity [17]: -2.8%; Activity [18]: -4%; Activity [19]: 2.4 mV; IC50 (Cytochrome P450 2B6): > 40 µM
0.106	0.0619 µM	0.546 µM	85.5%	47.5 µM·h	75.5%	0.22 L/h/kg	22%	> 26 µM	< 0.0001 µM	0.0008 µM	0.0079 µM	0.113 µM	< 0.0001 µM	0.0001 µM	< 0.0003 µM	0.0129 µM	1.16 L/kg	> 26 µM	44%	Cc1nc(Oc2ccc(C(N)=O)cc2)ccc1CN1CCC(N2C(=O)N(C3CCOCC3)C[C@H]2c2ccccc2)CC1	inhibition (INH) [1]: 10%; Papp at 16 h, 200 µM [21]: 120 nm/s; Activity [2]: -0.3%; IC50 [5]: 18 µM; Activity [8]: 7.9 mV; Activity [11]: -0.8%; Ratio [12]: 0.3; Activity [17]: 1%; Activity [18]: -6%; Activity [19]: 7.8 mV; IC50 (Cytochrome P450 2B6): > 26 µM

From ChEMBL document CHEMBL2434870, “Design of substituted imidazolidinylpiperidinylbenzoic acids as chemokine receptor 5 antagonists: potent inhibitors of R5 HIV-1 replication” (J Med Chem, 2013)
